According to ChEMBL document CHEMBL5724801, “EUbOPEN Chemogenomics Library - Multiplex” (2024):
“And” between values parts separate entries of the source, which are not always exact repeats. Equal entries are not always repeated.

Tested on: HEK-293T
Assay: Multiplex assay against HEK293T
Format: toxicity, cell-based
Conditions: human
How it was run: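 On a CQ1 microscope at 37°C and 5% CO2, live cells were imaged after compound addition. They had been stained at seeding with Hoechst33342, BioTracker Green Microtubule Cytoskeleton Dye, MitoTracker Red and Annexin V Alexa Fluor 680. CellPathfinder machine-learning gating assigned cells to Hoechst high-intensity objects or normal cells, normal cells to healthy, pyknosed or fragmented nuclei, and pyknosed cells to mitotic or apoptotic. Tubulin, mitochondrial-mass and membrane-permeability phenotypes are per cents of healthy-nucleus cells.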

[1] = 12 h, 1 µM, compound concentration 1 uM
[2] = 12 h, 10 µM, compound concentration 10 uM
[3] = 24 h, 1 µM, compound concentration 1 uM
[4] = 24 h, 10 µM, compound concentration 10 uM
[5] = 48 h, 1 µM, compound concentration 1 uM
[6] = 48 h, 10 µM, compound concentration 10 uM

CN1CC[C@@]23CCCC[C@@H]2[C@@H]1Cc1ccc(O)cc13.O=C(O)C(O)C(O)C(=O)O
Population Apoptotic (%) [1]: 5.07% and 6.25% | Population Fragmented Nuclei (%) [1]: 0% and 2.38% | Population Healthy Nuclei (%) [1]: 61.34% and 21.43% | Population Hoechst High Intensity Objects (%) [1]: 0.28% and 0.59% | Population Membrane Permeable-Phenotype (%) [1]: 0% | Population Mitochondria Different-Phenotype (%) [1]: 31.51% and 13.89% | Population Mitotic Cells (%) [1]: 94.93% and 93.75% | Population Normal (%) [1]: 99.72% and 99.41% | Population Pyknosed Nuclei (%) [1]: 38.66% and 76.19% | Total Cell Count [1]: 358 and 169 | Population Apoptotic (%) [2]: 7.34% and 9.57% | Population Fragmented Nuclei (%) [2]: 0.33% and 1.28% | Population Healthy Nuclei (%) [2]: 63.93% and 25% | Population Hoechst High Intensity Objects (%) [2]: 0% | Population Membrane Permeable-Phenotype (%) [2]: 0% and 2.56% | Population Mitochondria Different-Phenotype (%) [2]: 30.77% | Population Mitotic Cells (%) [2]: 92.66% and 90.43% | Population Normal (%) [2]: 100% | Population Pyknosed Nuclei (%) [2]: 35.74% and 73.72% | Total Cell Count [2]: 305 and 156 | Population Apoptotic (%) [3]: 13.27% and 11.22% | Population Fragmented Nuclei (%) [3]: 1.37% and 2.04% | Population Healthy Nuclei (%) [3]: 83.74% and 47.96% | Population Hoechst High Intensity Objects (%) [3]: 0.15% and 0.51% | Population Membrane Permeable-Phenotype (%) [3]: 1.27% and 3.19% | Population Mitochondria Different-Phenotype (%) [3]: 9.98% and 11.7% | Population Mitotic Cells (%) [3]: 86.73% and 88.78% | Population Normal (%) [3]: 99.85% and 99.49% | Population Tubulin-Different-Phenotype (%) [3]: 6.17% and 3.19% | Population Apoptotic (%) [4]: 10.81% and 11.46% | Population Fragmented Nuclei (%) [4]: 0.62% and 0.67% | Population Healthy Nuclei (%) [4]: 76.45% and 35.33% | Population Hoechst High Intensity Objects (%) [4]: 0% | Population Membrane Permeable-Phenotype (%) [4]: 0.54% and 0% | Population Mitochondria Different-Phenotype (%) [4]: 20.54% and 11.32% | Population Mitotic Cells (%) [4]: 89.19% and 88.54% | Population Normal (%) [4]: 100% | Population Pyknosed Nuclei (%) [4]: 22.93% and 64% | Population Tubulin-Different-Phenotype (%) [4]: 12.16% and 9.43% | Population Fragmented Nuclei (%) [5]: 4.07% and 2.37% | Population Healthy Nuclei (%) [5]: 87.05% and 78.04% | Population Hoechst High Intensity Objects (%) [5]: 0% | Population Membrane Permeable-Phenotype (%) [5]: 3.59% and 4.18% | Population Mitochondria Different-Phenotype (%) [5]: 11.36% and 7.6% | Population Mitotic Cells (%) [5]: 97.89% and 83.33% | Population Normal (%) [5]: 100% | Population Pyknosed Nuclei (%) [5]: 8.89% and 19.58% | Population Fragmented Nuclei (%) [6]: 2.47% and 1.7% | Population Healthy Nuclei (%) [6]: 87.64% and 68.94% | Population Hoechst High Intensity Objects (%) [6]: 0% | Population Membrane Permeable-Phenotype (%) [6]: 5.64% and 3.09% | Population Mitochondria Different-Phenotype (%) [6]: 15.29% and 22.84% | Population Mitotic Cells (%) [6]: 95.19% and 81.16% | Population Normal (%) [6]: 100% | Population Pyknosed Nuclei (%) [6]: 9.89% and 29.36%

CCn1c(-c2nonc2N)nc2c(C#CC(C)(C)O)ncc(OCC3CCCNC3)c21 (centres undefined)
Population Apoptotic (%) [1]: 10.29% and 11.11% | Population Fragmented Nuclei (%) [1]: 2.35% and 5.52% | Population Hoechst High Intensity Objects (%) [1]: 0.29% and 0% | Population Membrane Permeable-Phenotype (%) [1]: 0% | Population Mitochondria Different-Phenotype (%) [1]: 31.65% and 45.45% | Population Mitotic Cells (%) [1]: 89.71% and 88.89% | Population Normal (%) [1]: 99.71% and 100% | Population Pyknosed Nuclei (%) [1]: 51.32% and 86.9% | Total Cell Count [1]: 342 and 145 | Population Apoptotic (%) [2]: 15.66% and 20.38% | Population Fragmented Nuclei (%) [2]: 0.98% and 2.91% | Population Hoechst High Intensity Objects (%) [2]: 1.92% and 0% | Population Membrane Permeable-Phenotype (%) [2]: 0% | Population Mitochondria Different-Phenotype (%) [2]: 33.96% and 20% | Population Mitotic Cells (%) [2]: 84.34% and 79.62% | Population Normal (%) [2]: 98.08% and 100% | Population Pyknosed Nuclei (%) [2]: 64.5% and 91.28% | Population Tubulin-Different-Phenotype (%) [2]: 48.11% and 40% | Total Cell Count [2]: 313 and 172 | Population Apoptotic (%) [3]: 27.07% and 20.59% | Population Fragmented Nuclei (%) [3]: 1.2% and 4.2% | Population Healthy Nuclei (%) [3]: 58.73% and 24.48% | Population Hoechst High Intensity Objects (%) [3]: 0.3% and 0% | Population Membrane Permeable-Phenotype (%) [3]: 1.54% and 0% | Population Mitochondria Different-Phenotype (%) [3]: 34.87% and 20% | Population Mitotic Cells (%) [3]: 72.93% and 79.41% | Population Normal (%) [3]: 99.7% and 100% | Population Pyknosed Nuclei (%) [3]: 40.06% and 71.33% | Total Cell Count [3]: 333 and 143 | Population Apoptotic (%) [4]: 43.87% and 34.93% | Population Fragmented Nuclei (%) [4]: 1.02% and 3.07% | Population Hoechst High Intensity Objects (%) [4]: 1.01% and 0% | Population Membrane Permeable-Phenotype (%) [4]: 0% | Population Mitochondria Different-Phenotype (%) [4]: 55.56% and 50% | Population Mitotic Cells (%) [4]: 56.13% and 65.07% | Population Normal (%) [4]: 98.99% and 100% | Population Pyknosed Nuclei (%) [4]: 52.9% and 89.57% | Population Tubulin-Different-Phenotype (%) [4]: 82.22% and 41.67% | Total Cell Count [4]: 296 and 163 | Population Apoptotic (%) [5]: 16.67% and 24.05% | Population Fragmented Nuclei (%) [5]: 1.43% and 3.95% | Population Healthy Nuclei (%) [5]: 81.46% and 51.41% | Population Hoechst High Intensity Objects (%) [5]: 0.32% and 0.56% | Population Membrane Permeable-Phenotype (%) [5]: 3.89% and 2.2% | Population Mitochondria Different-Phenotype (%) [5]: 59.34% and 63.74% | Population Mitotic Cells (%) [5]: 83.33% and 75.95% | Population Normal (%) [5]: 99.68% and 99.44% | Population Pyknosed Nuclei (%) [5]: 17.12% and 44.63% | Population Apoptotic (%) [6]: 73.58% and 71.96% | Population Fragmented Nuclei (%) [6]: 1.19% and 2.01% | Population Healthy Nuclei (%) [6]: 56.75% and 26.17% | Population Hoechst High Intensity Objects (%) [6]: 1.18% and 0% | Population Membrane Permeable-Phenotype (%) [6]: 2.8% and 0% | Population Mitochondria Different-Phenotype (%) [6]: 97.2% and 92.31% | Population Mitotic Cells (%) [6]: 26.42% and 28.04% | Population Normal (%) [6]: 98.82% and 100% | Population Pyknosed Nuclei (%) [6]: 42.06% and 71.81% | Population Tubulin-Different-Phenotype (%) [6]: 70.63% and 92.31% | Total Cell Count [6]: 255 and 149

NC1=NC(=O)/C(=C2\CCNC(=O)c3[nH]c4ccccc4c32)N1
Population Apoptotic (%) [1]: 13.33% and 11.21% | Population Fragmented Nuclei (%) [1]: 2.11% and 2.19% | Population Hoechst High Intensity Objects (%) [1]: 0.52% and 0% | Population Membrane Permeable-Phenotype (%) [1]: 0.85% and 3.7% | Population Mitotic Cells (%) [1]: 86.67% and 88.79% | Population Normal (%) [1]: 99.48% and 100% | Population Pyknosed Nuclei (%) [1]: 35.62% and 78.1% | Total Cell Count [1]: 381 and 137 | Population Apoptotic (%) [2]: 8.93% and 12.5% | Population Fragmented Nuclei (%) [2]: 2.8% and 2.1% | Population Hoechst High Intensity Objects (%) [2]: 0% | Population Membrane Permeable-Phenotype (%) [2]: 1% and 0% | Population Mitochondria Different-Phenotype (%) [2]: 33.83% and 15% | Population Mitotic Cells (%) [2]: 91.07% and 87.5% | Population Normal (%) [2]: 100% | Population Pyknosed Nuclei (%) [2]: 34.78% and 83.92% | Total Cell Count [2]: 322 and 143 | Population Apoptotic (%) [3]: 12% and 13.98% | Population Fragmented Nuclei (%) [3]: 1.99% and 1.92% | Population Healthy Nuclei (%) [3]: 77.28% and 38.46% | Population Hoechst High Intensity Objects (%) [3]: 0% | Population Membrane Permeable-Phenotype (%) [3]: 0.86% and 3.33% | Population Mitochondria Different-Phenotype (%) [3]: 12.45% and 11.67% | Population Mitotic Cells (%) [3]: 88% and 86.02% | Population Normal (%) [3]: 100% | Population Pyknosed Nuclei (%) [3]: 20.73% and 59.62% | Population Tubulin-Different-Phenotype (%) [3]: 11.37% and 1.67% | Population Apoptotic (%) [4]: 14.91% and 16% | Population Fragmented Nuclei (%) [4]: 1.32% and 5.13% | Population Healthy Nuclei (%) [4]: 73.68% and 30.77% | Population Hoechst High Intensity Objects (%) [4]: 0% | Population Membrane Permeable-Phenotype (%) [4]: 0.89% and 6.25% | Population Mitochondria Different-Phenotype (%) [4]: 13.69% and 18.75% | Population Mitotic Cells (%) [4]: 85.09% and 84% | Population Normal (%) [4]: 100% | Population Pyknosed Nuclei (%) [4]: 25% and 64.1% | Population Tubulin-Different-Phenotype (%) [4]: 10.42% and 4.17% | Total Cell Count [4]: 456 and 156 | Population Apoptotic (%) [5]: 9.77% and 15.52% | Population Fragmented Nuclei (%) [5]: 3.77% and 1.5% | Population Healthy Nuclei (%) [5]: 86.2% and 69.5% | Population Hoechst High Intensity Objects (%) [5]: 0.08% and 0% | Population Membrane Permeable-Phenotype (%) [5]: 3.85% and 3.6% | Population Mitochondria Different-Phenotype (%) [5]: 10.94% and 10.79% | Population Mitotic Cells (%) [5]: 90.23% and 84.48% | Population Normal (%) [5]: 99.92% and 100% | Population Pyknosed Nuclei (%) [5]: 10.03% and 29% | Population Apoptotic (%) [6]: 6.19% and 12.05% | Population Fragmented Nuclei (%) [6]: 2.47% and 2.35% | Population Healthy Nuclei (%) [6]: 85.57% and 58.69% | Population Hoechst High Intensity Objects (%) [6]: 0.25% and 0.93% | Population Membrane Permeable-Phenotype (%) [6]: 2.16% and 0.8% | Population Mitochondria Different-Phenotype (%) [6]: 22.48% and 16.8% | Population Mitotic Cells (%) [6]: 93.81% and 87.95% | Population Normal (%) [6]: 99.75% and 99.07%
